Autophagy mod: autophagy modulators in MEF cells, primary screen, imaging, high-content, MEF GFP-LC3; AID 463193, 2010; 0.98% of 190,000 active; MEF GFP-LC3 puncta imaging; test concentration mostly 10 µM; calls only at 10 µM (by protocol);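 active = percentage of spot-positive cells more than 3 SD above its plate mean, without a fluorescence outlier flag or 80% toxicity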;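 also: spot-positive cell cutoff set from DMSO-treated cells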
Hck-Nef inh: inhibitors of Nef-activated human Hck kinase, primary screen, biochemical, Z-Lyte FRET, 384-well, Hck-YEEI. Recombinant Hck-YEEI plus Nef, Z-Lyte FRET kinase assay. AID 463187, 2010. Tyrosine-protein kinase HCK (Homo sapiens), P08631. 0.68% of 220,000 active. inhibition, % at 20 µM;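 active = Hck-Nef kinase inhibition above about 50%, limit read from the data; inactive = inhibition below that limit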;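 also: 0% = DMSO with Hck plus Nef and 100% = Hck alone without Nef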
Target sequence (P08631 whole entry, looked up): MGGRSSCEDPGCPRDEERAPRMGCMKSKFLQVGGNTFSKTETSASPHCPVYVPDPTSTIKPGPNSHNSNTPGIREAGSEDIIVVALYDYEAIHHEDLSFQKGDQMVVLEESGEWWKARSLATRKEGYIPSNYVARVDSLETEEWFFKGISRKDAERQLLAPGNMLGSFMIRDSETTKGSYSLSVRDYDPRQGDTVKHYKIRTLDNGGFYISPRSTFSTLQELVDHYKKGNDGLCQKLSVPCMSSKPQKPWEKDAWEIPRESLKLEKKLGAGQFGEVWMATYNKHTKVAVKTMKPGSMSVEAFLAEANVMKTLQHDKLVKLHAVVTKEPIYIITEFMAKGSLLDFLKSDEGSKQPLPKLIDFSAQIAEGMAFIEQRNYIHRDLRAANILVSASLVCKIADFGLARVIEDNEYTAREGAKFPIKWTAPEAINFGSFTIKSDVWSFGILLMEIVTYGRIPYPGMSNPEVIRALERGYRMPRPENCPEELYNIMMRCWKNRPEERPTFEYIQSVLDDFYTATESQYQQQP
TNF death inh: inhibitors of TNF-alpha triggered necroptosis, primary screen, cell-based, Jurkat FADD-/-, single concentration; Jurkat FADD-/- TNF necroptosis rescue, ATP luminescence, 24 h; 0 = TNF only, 100 = no-TNF cells; activation (protection from cell death), % at 10 µM; 0.068% of 220,000 active;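 active = activation, meaning protection from cell death, of at least 50% relative to plate controls; inactive = activation below 50%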;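 also: necroptosis triggered by 40 ng/mL TNF-alpha added together with compound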
MDM2 E3 inh: MDM2-luciferase reporter signal enhancers, primary screen, MDM2 E3 ligase inhibitor project, cell-based, luminescence, 1536-well. E3 ubiquitin-protein ligase Mdm2 (Homo sapiens), Q00987. cell-based MDM2 ubiquitination luciferase reporter, 2 h; 0 = plate control, 100 = twice control, blank-subtracted. signal enhancement, % at 5 µM. 0.11% of 210,000 active. AID 1230, 2008;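 active = signal enhancement of 30% or more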;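 also: luminescence tracks abundance of the self-degrading MDM2-luciferase fusion protein; higher signal means inhibition of MDM2 E3 ligase activity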
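Assay system: stable mammalian line carrying autodegrading MDM2–luciferase fusion reporter; amount: 2000 cells seeded into each well; buffer or medium: DMEM; benchmarks: plate control and blank wells; signal: luciferase luminescence; timing: 2 h compound exposure at 37 °C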
L929 necroptosis: inhibitors of zVAD-triggered necroptosis, primary screen, L929 cells; L929 zVAD necroptosis rescue, ATP luminescence, 24 h; with zVAD 60 µM; viability rescue, % at 10 µM; 0.38% of 220,000 active;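 active = activation, scaled between plate controls, above about 75%, limit read from the data; inactive = activation under that limit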;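 also: 0% = zVAD with DMSO and 100% = DMSO alone without zVAD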
Dynein transport: inhibitors of GR-EGFP nuclear translocation, primary screen, dynein cargo transport inhibitor project, imaging, high-content, 3617.4 mouse cells; z-score, hits read low; test concentration mostly 20 µM; stimulated with dexamethasone, 1 µM; hits give low values; 0.47% of 220,000 active;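 active = plate z-score of nuclear minus cytoplasmic receptor signal below a set negative limit, without overly bright fluorescence or cell loss, cut at about -3.5 in these data, passing the limit was not always enough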;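 also: z-score of nuclear minus cytoplasmic ring GR-EGFP intensity difference per well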
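Schedule: 48 h induction, then 1 h compound, then 30 min agonist, 37 °C. Buffer or medium: tetracycline-free induction medium containing charcoal-stripped FBS. Reagent: 1.0 µM final dexamethasone stimulus. Evaluation: nuclear versus cytoplasmic GR-EGFP signal, averaged per well. Signal: high-content fluorescence imaging after fixation.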
Active calls of the source: *; i = inactive; · = no result given; + = active, no number. Most compounds without a hit are left out; they make up all but 2.4% or so of the library.

SMILES	Autophagy mod	Hck-Nef inh	TNF death inh	MDM2 E3 inh	L929 necroptosis	Dynein transport
Cc1ccc(Cn2c(=N)c(C#N)cc3c(=O)n4cccc(C)c4nc32)cc1	i	21	-1	-12	-1	-0.42
O=C1N/C(=C/c2ccc(N3CCOCC3)cc2)C(=O)N1Cc1ccc(F)cc1	i	1	-2	-20	0	-0.19
CCN1C=C(C(=O)OC)C(c2cccc(C)c2)C(C(=O)OC)=C1	i	66*	1	-7	0	0.057
CCc1ccc2c(c1)cc(CN(C(=S)Nc1ccccc1C)C1CC1)c1nnnn12	i	2	-5	-25	0	·
COC(=O)C1=CN(CCCN2CCCC2=O)C=C(C(=O)OC)C1c1ccccc1C(F)(F)F	i	85*	-3	-21	0	-0.34
O=C1NC(=O)c2cc(NC(=O)C3COc4ccccc4O3)ccc21 (configuration not stated)	i	12	-3	43*	1	-0.31
CSc1ccc(Cl)c(C(=O)OCC(=O)NCC(C)C)c1	i	0	0	-6	0	0.32
O=C(/C=C/c1ccnc2ccccc12)c1cccs1	i	3	-2	-34	3	-1.9
Cc1cc2nnc(SCC(=O)N3CCCCCC3)n2c(N)n1	i	16	0	2	13	-0.49
Cc1cc(NC(=O)c2ccccc2)n(-c2nc3ccccc3[nH]2)n1	+	18	4	-21	2	-0.038
N#CC1=C(SCC(=O)Nc2nccs2)NC(=O)CC1c1ccccc1 (configuration not stated)	i	17	75*	-9	82*	2.3
COc1ccccc1-c1nnc(Nc2nc3c(OC)cccc3s2)o1	i	-12	-10	39*	1	-1.2
COc1ccccc1N1CCN(C(=O)c2ccc(Cl)c(S(=O)(=O)NCc3ccco3)c2)CC1	+	0	-7	-7	0	-0.31
Cc1ccc(CNC(=O)CNS(=O)(=O)c2ccc3nc(C)sc3c2)cc1	i	6	3	-18	1	0.068
Cc1ccc2c(CC(=O)NC3=NCCS3)coc2c1	i	2	0	-19	0	-0.79
COC(=O)CSc1ncnc2c(C)csc12	·	0	3	-13	-1	-0.25
COc1ccc(C(=O)c2sc3nc(-c4ccc(OC)cc4)ccc3c2N)cc1	+	0	1	15	1	-2.7
Cc1sc2nc(CN3CCCC3)nc(N3CCN(C(=O)c4ccco4)CC3)c2c1C	+	10	-1	-6	0	-0.88
CCOCCCn1c(=NC(C)=O)c(C#N)cc2c(=O)n3ccccc3nc21	·	96*	1	-7	0	0.5
Cc1ccc(C(=O)Nc2ncc(C)s2)o1	i	2	1	-22	60	-0.51
CCOC(=O)c1cc2c(=O)n3ccccc3nc2n(CCOC)c1=NC(=O)C(C)(C)C	i	101*	-3	-16	0	0.1
Cc1ccc(OCC(=O)c2c(O)c3ccccc3oc2=O)cc1C	i	0	0	-5	0	0.43
Cc1cc(NS(=O)(=O)c2ccc(NC(=O)c3ccco3)cc2)no1	+	0	-2	11	0	2.9
CCOC(=O)Cn1nc(C)c(NC(=O)COc2ccccc2[N+](=O)[O-])c1C	i	8	1	-11	1	-0.24
COC(=O)C1=C(C)NC2=C(C(=O)CC(c3cccs3)C2)C1c1ccsc1 (configuration not stated)	i	7	-6	5	0	1.2
SMILES	Autophagy mod	Hck-Nef inh	TNF death inh	MDM2 E3 inh	L929 necroptosis	Dynein transport
Cn1nc(C(=O)OCC(=O)Nc2sccc2C(N)=O)c2ccccc2c1=O	·	20	0	1	0	-0.036
Cc1cccc2cc(C#N)c(SCc3nnc(-c4ccccc4[N+](=O)[O-])o3)nc12	+	-1	1	-7	0	-0.044
COc1cc2c(cc1OC)C(Cc1ccc(O)cc1)NCC2 (configuration not stated)	i	-1	2	·	2	-0.64
Cc1ccc(C(=O)C(C(=O)/C=C/c2ccccc2)=C2SCCCS2)cc1	i	6	-6	8	1	-4.5*
O=C(CSc1nc2cc(C(F)(F)F)ccc2n1Cc1ccccc1)NC1CCS(=O)(=O)C1 (configuration not stated)	i	2	2	-8	-1	-0.64
CCOC(=O)/C(C)=N/Nc1nc(-c2ccc(NC(C)=O)cc2)cs1	·	10	-9	-6	3	-0.25
COCCCn1c(=N)c(C(=O)NCC2CCCO2)cc2c(=O)n3cccc(C)c3nc21 (configuration not stated)	i	196*	1	-16	-1	2.8
COc1cc2ncnc(NCCc3ccccc3)c2cc1OC	i	59*	-3	-3	1	-0.82
COc1ccc(N=c2oc3c(OC)cccc3cc2C(=O)NCc2ccco2)cc1OC	+	2	-6	-10	47	0.45
CCc1ccccc1S(=O)(=O)Cc1ccc(C(=O)N2CCN(c3ccccc3OC)CC2)o1	+	4	-5	-4	2	-0.91
Cc1ccc(NC(=S)N2CCCCC2CO)cc1C (configuration not stated)	i	4	1	0	0	-0.87
O=[N+]([O-])/C=C/c1c(OCc2ccccc2)ccc2ccccc12	i	1	-10	-10	1	-0.62
Cc1nc2c3cc(Cl)ccc3n(CCN3CCCCC3)c2s1	+	0	-2	-9	1	0.45
Cc1ccc2nc3c(cc(C(=O)NC4CCCC4)c(=N)n3CCCn3ccnc3)c(=O)n2c1	i	110*	3	2	-1	0.26
CC1(C)CC(NCCN2CCN(C3=CC(=C(C#N)C#N)CC(C)(C)C3)CC2)=CC(=C(C#N)C#N)C1	i	20	-6	-18	-1	0.45
CCOc1cc(-c2nc3ccccc3s2)ccc1O	·	+	-3	-6	0	-0.54
CN1CCc2c(sc(NC(=O)c3cc4cc([N+](=O)[O-])ccc4s3)c2C(N)=O)C1	+	21	-18	-7	-3	-0.22
Nc1c2c(nc3ccccc13)CCCC2	i	-5	5	·	-2	-1.7
COc1ccc(CNCC(O)(c2ccc(F)cc2)c2ccc(F)cc2)cc1	+	23	3	-4	2	-0.44
